Tests used:
[1] = Inhibition of HCV NS4A tagged recombinant single chain NS3 protease after 15 mins; parameters: species or system Hepacivirus hominis
Hepatitis C virus = test: Antiviral activity against HCV in human hepatoma cells assessed as inhibition of RNA replication by replicon assay; format: functional, Hepacivirus hominis
[2] = Selectivity for HCV NS3 protease over human neutrophil elastase
How it was run: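 Ratio of inhibitory activity against human neutrophil elastase to that against HCV protease (HNE/HCV), taken as selectivity. HCV activity was from a continuous protease assay using NS4A-tethered single-chain NS3 serine protease, giving Ki* as the equilibrium constant for reversible covalent binding of the electrophilic ketone to the active-site serine. Compounds were tested as P1-epimer diastereomer mixtures.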

| Structure (SMILES) | Ki [1] | EC90 (Hepatitis C virus) | Ratio [2] |
| --- | --- | --- | --- |
| CC(C)(C)[C@H](NC(=O)NC1(C(O)c2ccccc2)CCCCC1)C(=O)N1C[C@H]2[C@@H]([C@H]1C(=O)NC(CC1CC1)C(=O)C(N)=O)C2(C)C (stereo partly drawn) | 11 nM | 400 nM | 1170 |
| CC(C)(C)[C@H](NC(=O)NC1(CS(=O)(=O)c2cccc(O)c2)CCCCC1)C(=O)N1C[C@H]2[C@@H]([C@H]1C(=O)NC(CC1CC1)C(=O)C(N)=O)C2(C)C (stereo partly drawn) | 6 nM | 1000 nM | 200 |
| C=CCNC(=O)C(=O)C(CCC)NC(=O)[C@@H]1[C@@H]2[C@H](CN1C(=O)[C@@H](NC(=O)NC(C)(C)C)C1CCCCC1)C2(C)C (stereo partly drawn) | 280 nM |  |  |
| CC(C)(C)[C@H](NC(=O)NC1(Cc2ccccc2)CCCCC1)C(=O)N1C[C@H]2[C@@H]([C@H]1C(=O)NC(CC1CC1)C(=O)C(N)=O)C2(C)C (stereo partly drawn) | 12 nM | 85 nM | 395 |
| CCC(c1ccccc1)C1(NC(=O)N[C@H](C(=O)N2C[C@H]3[C@@H]([C@H]2C(=O)NC(CC2CC2)C(=O)C(N)=O)C3(C)C)C(C)(C)C)CCCCC1 (stereo partly drawn) | 20 nM | 400 nM | 1500 |
| CC(C)(C)[C@H](NC(=O)NC1(CS(=O)(=O)C(C)(C)C)CCCCC1)C(=O)N1C[C@H]2[C@@H]([C@H]1C(=O)NC(CC1CCC1)C(=O)C(N)=O)C2(C)C (stereo partly drawn) | 3 nM | 80 nM |  |
| CC(C)(C)[C@H](NC(=O)NC1(CN)CCCC1)C(=O)N1C[C@H]2[C@@H]([C@H]1C(=O)NC(CC1CC1)C(=O)C(N)=O)C2(C)C (stereo partly drawn) | 140 nM |  |  |
| CC(C)(C)[C@H](NC(=O)NC1(Cc2nccs2)CCCCC1)C(=O)N1C[C@H]2[C@@H]([C@H]1C(=O)NC(CC1CC1)C(=O)C(N)=O)C2(C)C (stereo partly drawn) | 11 nM | 200 nM | 620 |
| CC(C)(C)[C@H](NC(=O)NC1(Cc2ccc(O)cc2)CCCCC1)C(=O)N1C[C@H]2[C@@H]([C@H]1C(=O)NC(CC1CC1)C(=O)C(N)=O)C2(C)C (stereo partly drawn) | 30 nM | 400 nM | 260 |
| CC(C)(C)[C@H](NC(=O)NC1(Cc2cccc3ccccc23)CCCCC1)C(=O)N1C[C@H]2[C@@H]([C@H]1C(=O)NC(CC1CC1)C(=O)C(N)=O)C2(C)C (stereo partly drawn) | 44 nM | 400 nM | 470 |
| CC(C)(C)[C@H](NC(=O)NC1(Cc2ccccn2)CCCCC1)C(=O)N1C[C@H]2[C@@H]([C@H]1C(=O)NC(CC1CC1)C(=O)C(N)=O)C2(C)C (stereo partly drawn) | 7 nM | 180 nM |  |
| CCS(=O)(=O)CC1(NC(=O)N[C@H](C(=O)N2C[C@H]3[C@@H]([C@H]2C(=O)NC(CC2CC2)C(=O)C(N)=O)C3(C)C)C(C)(C)C)CCCCC1 (stereo partly drawn) | 11 nM | 400 nM | 290 |
| CC(C)(C)[C@H](NC(=O)NC1(Cc2cccc(O)c2)CCCCC1)C(=O)N1C[C@H]2[C@@H]([C@H]1C(=O)NC(CC1CC1)C(=O)C(N)=O)C2(C)C (stereo partly drawn) | 9 nM | 70 nM |  |
| CC(C)(C)[C@H](NC(=O)NC1(C(=O)c2ccccc2)CCCCC1)C(=O)N1C[C@H]2[C@@H]([C@H]1C(=O)NC(CC1CC1)C(=O)C(N)=O)C2(C)C (stereo partly drawn) | 100 nM | 2000 nM | 230 |
| CCS(=O)(=O)CC1(NC(=O)N[C@H](C(=O)N2C[C@H]3[C@@H]([C@H]2C(=O)NC(CC2CCC2)C(=O)C(N)=O)C3(C)C)C(C)(C)C)CCCCC1 (stereo partly drawn) | 5 nM | 90 nM | 1200 |
| CC(C)(C)[C@H](NC(=O)NC1(Cc2cccnc2)CCCCC1)C(=O)N1C[C@H]2[C@@H]([C@H]1C(=O)NC(CC1CC1)C(=O)C(N)=O)C2(C)C (stereo partly drawn) | 25 nM | 400 nM | 200 |
| CC(C)(C)[C@H](NC(=O)NC1(Cc2cccs2)CCCCC1)C(=O)N1C[C@H]2[C@@H]([C@H]1C(=O)NC(CC1CC1)C(=O)C(N)=O)C2(C)C (stereo partly drawn) | 9 nM | 200 nM | 470 |
| CC(C)(C)[C@H](NC(=O)NC1(CS(C)(=O)=O)CCCCC1)C(=O)N1C[C@H]2[C@@H]([C@H]1C(=O)NC(CC1CC1)C(=O)C(N)=O)C2(C)C (stereo partly drawn) | 2 nM | 300 nM | 460 |
| CC(C)(C)[C@H](NC(=O)NC1(CO)CCCC1)C(=O)N1C[C@H]2[C@@H]([C@H]1C(=O)NC(CC1CC1)C(=O)C(N)=O)C2(C)C (stereo partly drawn) | 15 nM | > 1000 nM |  |
| CC1(NC(=O)N[C@H](C(=O)N2C[C@H]3[C@@H]([C@H]2C(=O)NC(CC2CC2)C(=O)C(N)=O)C3(C)C)C(C)(C)C)CCC1 (stereo partly drawn) | 24 nM | 200 nM | 110 |
| CC(C)(C)[C@H](NC(=O)NC1(CS(=O)(=O)c2ccccn2)CCCCC1)C(=O)N1C[C@H]2[C@@H]([C@H]1C(=O)NC(CC1CCC1)C(=O)C(N)=O)C2(C)C (stereo partly drawn) | 10 nM | 300 nM | 1570 |

| Structure (SMILES) | Ki [1] | EC90 (Hepatitis C virus) | Ratio [2] |
| --- | --- | --- | --- |
| CC(C)(C)[C@H](NC(=O)NC1(Cc2ccccc2)CCCCCC1)C(=O)N1C[C@H]2[C@@H]([C@H]1C(=O)NC(CC1CC1)C(=O)C(N)=O)C2(C)C (stereo partly drawn) | 78 nM | 700 nM | 73 |
| CC(C)(C)[C@H](NC(=O)NC1(Cc2ccc3ccccc3c2)CCCCC1)C(=O)N1C[C@H]2[C@@H]([C@H]1C(=O)NC(CC1CC1)C(=O)C(N)=O)C2(C)C (stereo partly drawn) | 300 nM |  |  |
| CC(C)(C)[C@H](NC(=O)NC1(CS(=O)(=O)Cc2ccco2)CCCCC1)C(=O)N1C[C@H]2[C@@H]([C@H]1C(=O)NC(CC1CC1)C(=O)C(N)=O)C2(C)C (stereo partly drawn) | 4 nM | 500 nM | 200 |
| CC1(NC(=O)N[C@H](C(=O)N2C[C@H]3[C@@H]([C@H]2C(=O)NC(CC2CC2)C(=O)C(N)=O)C3(C)C)C(C)(C)C)CCCCC1 (stereo partly drawn) | 16 nM | 250 nM |  |
| CC1(NC(=O)N[C@H](C(=O)N2C[C@H]3[C@@H]([C@H]2C(=O)NC(CC2CC2)C(=O)C(N)=O)C3(C)C)C(C)(C)C)CCCC1 (stereo partly drawn) | 10 nM | 200 nM |  |
| CC1(NC(=O)N[C@H](C(=O)N2C[C@H]3[C@@H]([C@H]2C(=O)NC(CC2CC2)C(=O)C(N)=O)C3(C)C)C(C)(C)C)CCCCCC1 (stereo partly drawn) | 15 nM | 250 nM | 155 |
| CC(C)(C)[C@H](NC(=O)NC1(CS(C)(=O)=O)CCCCC1)C(=O)N1C[C@H]2[C@@H]([C@H]1C(=O)NC(CC1CCC1)C(=O)C(N)=O)C2(C)C (stereo partly drawn) | 4 nM | 500 nM | 2400 |
| CCCC(NC(=O)[C@@H]1[C@@H]2[C@H](CN1C(=O)[C@@H](NC(=O)NC(C)(C)C)C1CCCCC1)C2(C)C)C(=O)C(N)=O (stereo partly drawn) | 100 nM |  |  |
| CC(c1ccccc1)C1(NC(=O)N[C@H](C(=O)N2C[C@H]3[C@@H]([C@H]2C(=O)NC(CC2CC2)C(=O)C(N)=O)C3(C)C)C(C)(C)C)CCCCC1 (stereo partly drawn) | 11 nM | 400 nM | 2600 |
| CC(C)(C)[C@H](NC(=O)NC1(Cc2ccco2)CCCCC1)C(=O)N1C[C@H]2[C@@H]([C@H]1C(=O)NC(CC1CC1)C(=O)C(N)=O)C2(C)C (stereo partly drawn) | 11 nM | 100 nM |  |
| CC(C)(C)[C@H](NC(=O)NC1(CS(=O)(=O)C(C)(C)C)CCCCC1)C(=O)N1C[C@H]2[C@@H]([C@H]1C(=O)NC(CC1CC1)C(=O)C(N)=O)C2(C)C (stereo partly drawn) | 12 nM | 100 nM |  |
| CC(C)(C)[C@H](NC(=O)NC1(Cc2ccccc2)CCCC1)C(=O)N1C[C@H]2[C@@H]([C@H]1C(=O)NC(CC1CC1)C(=O)C(N)=O)C2(C)C (stereo partly drawn) | 24 nM | 300 nM | 130 |
| CC(C)(C)[C@H](NC(=O)NC1(Cc2ccccc2O)CCCCC1)C(=O)N1C[C@H]2[C@@H]([C@H]1C(=O)NC(CC1CC1)C(=O)C(N)=O)C2(C)C (stereo partly drawn) | 19 nM | 150 nM | 440 |
| CC(C)(C)[C@H](NC(=O)NC1(c2ccccc2)CCCCC1)C(=O)N1C[C@H]2[C@@H]([C@H]1C(=O)NC(CC1CC1)C(=O)C(N)=O)C2(C)C (stereo partly drawn) | 47 nM | 400 nM | 320 |
| CC(C)(C)[C@H](NC(=O)NC1(Cc2ccsc2)CCCCC1)C(=O)N1C[C@H]2[C@@H]([C@H]1C(=O)NC(CC1CC1)C(=O)C(N)=O)C2(C)C (stereo partly drawn) | 10 nM | 100 nM |  |
| CC(C)(C)[C@H](NC(=O)NC1(CS(=O)(=O)c2ccccc2)CCCCC1)C(=O)N1C[C@H]2[C@@H]([C@H]1C(=O)NC(CC1CCC1)C(=O)C(N)=O)C2(C)C (stereo partly drawn) | 9 nM | 200 nM | 1100 |
| CC(C)(C)[C@H](NC(=O)NC1(CS(=O)(=O)c2ccccc2)CCCCC1)C(=O)N1C[C@H]2[C@@H]([C@H]1C(=O)NC(CC1CC1)C(=O)C(N)=O)C2(C)C (stereo partly drawn) | 3 nM | 100 nM |  |
| CC(C)(C)[C@H](NC(=O)NC1(Cc2ccncc2)CCCCC1)C(=O)N1C[C@H]2[C@@H]([C@H]1C(=O)NC(CC1CC1)C(=O)C(N)=O)C2(C)C (stereo partly drawn) | 39 nM | 300 nM | 250 |
| Cc1cc(S(=O)(=O)CC2(NC(=O)N[C@H](C(=O)N3C[C@H]4[C@@H]([C@H]3C(=O)NC(CC3CC3)C(=O)C(N)=O)C4(C)C)C(C)(C)C)CCCCC2)co1 (stereo partly drawn) | 10 nM | 400 nM | 260 |
| CC(C)(C)[C@H](NC(=O)NC1(CS(=O)(=O)Cc2ccccc2)CCCCC1)C(=O)N1C[C@H]2[C@@H]([C@H]1C(=O)NC(CC1CC1)C(=O)C(N)=O)C2(C)C (stereo partly drawn) | 5 nM | 400 nM | 90 |
| CC1(NC(=O)N[C@H](C(=O)N2C[C@H]3[C@@H]([C@H]2C(=O)NC(CC2CCC2)C(=O)C(N)=O)C3(C)C)C(C)(C)C)CCCCC1 (stereo partly drawn) | 8 nM | 200 nM | 4100 |
